Published values from different studies.
Protocols differ between the studies behind these lines.
Target: Wee1-like protein kinase (WEE1, Homo sapiens, UniProt P30291)

| Structure (SMILES) | test | conditions | endpoint | result |
| --- | --- | --- | --- | --- |
| Cn1cc(-c2cccc(N3CCc4c(sc5c4CC(C)(C)C5)C3=O)c2CO)cc(Nc2ccncn2)c1=O | enzyme activity, inhibitor | 1 µM | inhibition | -4% |
| COc1cc(Nc2ncc(F)c(Nc3ccc4c(n3)NC(=O)C(C)(C)O4)n2)cc(OC)c1OC | binding | 10 µM | inhibition | 81% |
| O=c1[nH]c2ccccc2n1C1CCN(Cc2ccc(-c3[nH]c4cc5ncnc5cc4nc3-c3ccccc3)cc2)CC1 | cell-free assay | 0.5 µM | remaining signal | 93.9% |
| Cn1cncc1[C@@](O)(COc1ccc(C#N)cc1-c1ccc(OC(F)(F)F)cc1)c1ccc(C#N)cc1 | cell-free assay, competition with immobilised ligand | 1 µM | remaining binding | 100% |
| Cn1cc(-c2cc(F)cc(N3CCn4c(cc5c4CCCC5)C3=O)c2CO)cc(Nc2ccc(N3CCN(C4COC4)CC3)cn2)c1=O | enzyme activity, inhibitor | 0.1 µM | inhibition | 3% |
| Cc1nn(C)cc1-c1nc2c(N3CCN(Cc4ccc(Cl)cc4)CC3)c(Cl)cnc2[nH]1 | binding, competition with immobilised ligand | 1 µM | remaining binding | 96% |
| Nc1ncc(-c2nc(N3CCOCC3)nc(N3CCOCC3)n2)c(C(F)F)n1 | binding, competition with immobilised ligand | 10 µM | remaining binding | 100% |
| CC(C)(C)c1cc(C=C(C#N)C#N)cc(Br)c1O | enzyme activity, inhibitor | 0.5 µM | remaining activity | 90.9% |
| COc1ncccc1-c1cnn2ccc(N3CCN(C(=O)OC(C)C)CC3)nc12 | binding, competition with immobilised ligand | 1 µM | remaining binding | 82% |
